From ChEMBL document CHEMBL1156227, “New aromatic monoesters of alpha-aminoaralkylphosphonic acids as inhibitors of aminopeptidase N/CD13” (Bioorg Med Chem, 2010) come the findings set out here.

Test [1] deals with T1, Aminopeptidase N (Sus scrofa, UniProt P15145).
T1 sequence (P15145 whole entry): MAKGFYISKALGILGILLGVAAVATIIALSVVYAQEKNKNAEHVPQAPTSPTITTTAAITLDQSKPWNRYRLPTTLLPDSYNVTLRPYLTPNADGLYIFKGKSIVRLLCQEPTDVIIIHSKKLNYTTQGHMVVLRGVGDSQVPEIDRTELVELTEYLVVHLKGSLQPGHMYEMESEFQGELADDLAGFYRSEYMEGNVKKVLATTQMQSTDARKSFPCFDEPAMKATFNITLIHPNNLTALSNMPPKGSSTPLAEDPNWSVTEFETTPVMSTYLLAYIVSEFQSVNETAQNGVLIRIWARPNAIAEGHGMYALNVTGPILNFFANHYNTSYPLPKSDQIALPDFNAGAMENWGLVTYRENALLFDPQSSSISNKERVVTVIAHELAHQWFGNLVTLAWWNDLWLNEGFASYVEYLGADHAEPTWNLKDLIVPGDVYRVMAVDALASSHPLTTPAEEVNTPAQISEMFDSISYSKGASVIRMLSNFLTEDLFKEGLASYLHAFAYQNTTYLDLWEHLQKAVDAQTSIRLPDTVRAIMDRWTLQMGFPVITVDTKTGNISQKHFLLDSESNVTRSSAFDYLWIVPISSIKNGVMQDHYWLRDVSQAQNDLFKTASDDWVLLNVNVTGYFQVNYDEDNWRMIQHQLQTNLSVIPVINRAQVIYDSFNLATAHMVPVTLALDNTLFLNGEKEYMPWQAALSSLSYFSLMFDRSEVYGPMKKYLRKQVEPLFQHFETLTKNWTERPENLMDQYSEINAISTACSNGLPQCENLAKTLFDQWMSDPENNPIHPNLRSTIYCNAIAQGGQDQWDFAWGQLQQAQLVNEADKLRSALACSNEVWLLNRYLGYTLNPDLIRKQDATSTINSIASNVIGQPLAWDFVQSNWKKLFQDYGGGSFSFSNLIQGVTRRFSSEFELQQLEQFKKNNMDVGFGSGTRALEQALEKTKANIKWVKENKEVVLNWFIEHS
Briefly: Inhibition of pig kidney aminopeptidase N using Leu-AMC as substrate.

The target in test [2] is Aminopeptidase N (Homo sapiens, UniProt P15144). Briefly: Inhibition of aminopeptidase N.
Aminopeptidase N (Homo sapiens, UniProt P15144), sequence (P15144 whole entry): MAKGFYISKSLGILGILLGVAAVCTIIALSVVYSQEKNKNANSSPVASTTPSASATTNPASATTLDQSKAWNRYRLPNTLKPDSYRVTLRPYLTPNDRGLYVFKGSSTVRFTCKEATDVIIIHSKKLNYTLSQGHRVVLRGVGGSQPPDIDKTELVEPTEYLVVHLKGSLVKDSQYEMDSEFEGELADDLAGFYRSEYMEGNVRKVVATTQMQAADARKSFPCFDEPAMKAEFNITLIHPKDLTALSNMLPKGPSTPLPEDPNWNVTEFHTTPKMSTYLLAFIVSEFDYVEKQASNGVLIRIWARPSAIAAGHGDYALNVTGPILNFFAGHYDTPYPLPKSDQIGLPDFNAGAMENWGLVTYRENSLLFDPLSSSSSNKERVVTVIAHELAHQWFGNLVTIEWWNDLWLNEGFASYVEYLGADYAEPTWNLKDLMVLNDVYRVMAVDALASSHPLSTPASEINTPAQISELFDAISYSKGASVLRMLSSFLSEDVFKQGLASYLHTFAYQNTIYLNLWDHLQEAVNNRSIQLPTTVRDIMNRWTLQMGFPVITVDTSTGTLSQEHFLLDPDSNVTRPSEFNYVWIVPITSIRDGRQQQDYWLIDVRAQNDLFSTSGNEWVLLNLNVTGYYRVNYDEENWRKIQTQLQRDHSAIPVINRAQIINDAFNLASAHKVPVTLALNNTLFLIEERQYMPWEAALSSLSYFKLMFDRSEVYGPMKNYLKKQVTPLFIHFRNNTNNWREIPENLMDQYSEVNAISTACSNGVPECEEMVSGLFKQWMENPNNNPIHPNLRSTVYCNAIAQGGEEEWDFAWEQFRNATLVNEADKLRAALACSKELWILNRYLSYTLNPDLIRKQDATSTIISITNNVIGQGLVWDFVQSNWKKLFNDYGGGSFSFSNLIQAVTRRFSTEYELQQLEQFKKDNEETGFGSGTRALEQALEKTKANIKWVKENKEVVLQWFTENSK
In a further test the target is Cytosol aminopeptidase (Homo sapiens, UniProt P28838). Kind of test: Inhibition of leucine aminopeptidase.
Cytosol aminopeptidase, sequence (P28838 whole entry): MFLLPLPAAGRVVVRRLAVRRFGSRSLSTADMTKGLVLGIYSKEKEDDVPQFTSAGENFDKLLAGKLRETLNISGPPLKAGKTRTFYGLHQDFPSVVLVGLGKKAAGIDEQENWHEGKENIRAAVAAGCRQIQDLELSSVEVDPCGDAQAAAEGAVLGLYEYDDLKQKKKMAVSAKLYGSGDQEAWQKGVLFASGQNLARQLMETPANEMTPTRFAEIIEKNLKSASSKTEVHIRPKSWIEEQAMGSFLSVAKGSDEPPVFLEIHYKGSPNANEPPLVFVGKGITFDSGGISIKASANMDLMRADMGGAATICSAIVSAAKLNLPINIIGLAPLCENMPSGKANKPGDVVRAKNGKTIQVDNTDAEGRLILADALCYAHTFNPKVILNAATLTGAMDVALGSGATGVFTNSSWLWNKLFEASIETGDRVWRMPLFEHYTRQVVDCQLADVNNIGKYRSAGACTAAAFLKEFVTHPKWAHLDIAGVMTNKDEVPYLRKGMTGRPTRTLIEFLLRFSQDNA
Test [3] has as its system HT-1080. Kind of test: Cytotoxicity against human HT1080 cells assessed as cell growth inhibition after 72 hrs by XTT assay in the presence of TNFalpha relative to control. In kind it is functional. Further details: scale not given: the % may be the effect or the level left. The method, boiled down:
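HT-1080 cells grown adherent in DMEM with 2 mM L-glutamine, 10% heat-inactivated FBS and penicillin–streptomycin at 37 °C, 5% CO2. Inhibitor (0–300 μM, from 0.1 M NaOH stock, diluted in medium) co-applied with TNF-α (0–30 μg/ml) for 72 h. Controls received matching 0.1 M NaOH. XTT added for 4 h, A490 read, normalised to untreated cells.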

Test [4] concerns PANC-1. Briefly: Cytotoxicity against human PANC1 cells assessed as cell growth inhibition at 300 uM after 72 hrs by XTT assay relative to control. In kind it is functional. Further details: scale not given: the % may be the effect or the level left. The method, boiled down: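 PANC-1 cells cultured adherent in DMEM with 2 mM L-glutamine, 10% non-heat-inactivated FBS and penicillin–streptomycin at 37 °C, 5% CO2. Inhibitor (0–300 μM, 0.1 M NaOH stock diluted in medium) applied 72 h, with controls given matching 0.1 M NaOH. XTT incubation 4 h, A490 read, values normalised to untreated culture as percentage growth.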

The subject of test [5] is HT-1080. Kind of test: Cytotoxicity against human HT1080 cells assessed as cell growth inhibition at 300 uM after 72 hrs by XTT assay relative to control. Format: functional. Also noted: scale not given: the % may be the effect or the level left. The procedure, abridged:
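HT-1080 cells kept adherent in DMEM plus 2 mM L-glutamine, 10% heat-inactivated FBS and penicillin–streptomycin at 37 °C, 5% CO2. Exposed 72 h to inhibitor (0–300 μM; 0.1 M NaOH stock diluted in medium), with vehicle controls given matching 0.1 M NaOH. XTT staining for 4 h, absorbance at 490 nm, expressed as percentage growth relative to untreated culture.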

Test [6] has as its system HT-1080. Kind of test: Cytotoxicity against human HT1080 cells assessed as cell growth inhibition after 72 hrs by XTT assay. In kind it is functional. Also noted: scale not given: the % may be the effect or the level left. The procedure, abridged:
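HT-1080 cells cultured adherent in DMEM with 2 mM L-glutamine, 10% heat-inactivated FBS and 1% penicillin–streptomycin at 37 °C, 5% CO2. Exposed 72 h to inhibitor (0–300 μM from 0.1 M NaOH stocks diluted in medium; NaOH vehicle controls), with or without TNF-α (0–30 μg/ml). XTT for 4 h, absorbance at 490 nm, growth expressed relative to untreated cells; mean ± one SD.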

In test [7] the test system is PANC-1. Briefly: Cytotoxicity against human PANC1 cells assessed as cell growth inhibition after 72 hrs by XTT assay. In kind it is functional. Further details: scale not given: the % may be the effect or the level left. The procedure, abridged: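 PANC-1 cells grown adherent in DMEM with 2 mM L-glutamine, 10% uninactivated FBS and 1% penicillin–streptomycin at 37 °C, 5% CO2. Treated 72 h with inhibitor (0–300 μM; stocks in 0.1 M NaOH, diluted in medium; vehicle controls), alone or with TNF-α (0–30 μg/ml). XTT added for 4 h; absorbance read at 490 nm and normalised to untreated cultures; mean ± one SD.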

The molecule `CCC(N)P(=O)(O)Oc1ccc(C)c(C)c1` (stereo unspecified) displayed a half-maximal inhibitory concentration (IC50) at Aminopeptidase N [1] of 3 µM. Same read-out and setting: with `CCCCC(N)P(=O)(O)Oc1ccc(C(=O)O)cc1` (stereo unspecified) the figure was 55 µM. Still for that read-out and setting: as for `CCC(N)P(=O)(O)Oc1ccc(C)cc1` (stereo unspecified), the figure is 7 µM; as for `CC(C)(C)c1ccc(OP(=O)(O)C(N)CCc2ccccc2)cc1` (stereo unspecified), 1.9 µM; as for `CCc1ccc(OP(=O)(O)C(N)CCc2ccccc2)cc1` (stereo unspecified), 13 µM. Consider `NC(Cc1ccccc1)P(=O)(O)O` (stereo unspecified), for which the Ki was 27.5 µM on Aminopeptidase N [2] and 0.42 µM on Cytosol aminopeptidase. The molecule also gave an IC50 against Aminopeptidase N [1] of 54 µM. At Aminopeptidase N [1], `CCC(N)P(=O)(O)O` (stereo unspecified) showed a 50% inhibitory concentration (IC50) of 50 µM.

On to `CC(C)CC(N)P(=O)(O)O` (stereo unspecified), for which the Ki at Aminopeptidase N [2] amounted to 53 µM. The molecule also displayed a half-inhibitory concentration (IC50) against Aminopeptidase N [1] of 37 µM. Take `NC(c1ccccc1)P(=O)(O)O` (stereo unspecified) [AMINO(PHENYL)METHYLPHOSPHONIC ACID]: on Aminopeptidase N [1], it took 220 µM to reach half-maximal inhibition (IC50).

In turn, `Cc1cc(C)c(C)c(OP(=O)(O)C(N)CCc2ccccc2)c1` (stereo unspecified) gave a half-inhibitory concentration (IC50) against Aminopeptidase N [1] of 5 µM. Take `Cc1ccc(OP(=O)(O)C(N)CCc2ccccc2)cc1C` (stereo unspecified): the IC50 at Aminopeptidase N [1] is 2.2 µM.

Molecule `CC(C)C(N)P(=O)(O)Oc1ccccc1` (stereo unspecified) displayed an IC50 at Aminopeptidase N [1] of 14 µM. Still for that read-out and setting: with `CCC(N)P(=O)(O)Oc1cc(C)ccc1C` (stereo unspecified) the figure was 120 µM. Take `CCC(N)P(=O)(O)Oc1ccc(C(C)(C)C)cc1` (stereo unspecified): the Activity in the test with HT-1080 [3] worked out at 60%; in the test with PANC-1 [4], 26%; in the test with HT-1080 [5], 36%. Also, on Aminopeptidase N [1], the half-inhibitory concentration (IC50) came out at 1.1 µM. Regarding `CCCCCC(N)P(=O)(O)Oc1ccccc1` (stereo unspecified), the IC50 against Aminopeptidase N [1] stood at 4.8 µM. Still for that read-out and setting: as for `CCCCC(N)P(=O)(O)O` (stereo unspecified), the figure is 75 µM; as for `CC(C)c1ccc(OP(=O)(O)C(N)CCc2ccccc2)cc1` (stereo unspecified), 0.5 µM; as for `CCC(N)P(=O)(O)Oc1ccc(C(=O)O)cc1` (stereo unspecified), 200 µM. Regarding `CCC(CC)C(N)P(=O)(O)Oc1ccccc1` (stereo unspecified), on Aminopeptidase N [1], the IC50 is more than 100 µM. Same read-out and setting: as for `Cc1cc(C)c(C)c(OP(=O)(O)C(C)N)c1` (stereo unspecified), the figure is 14 µM; as for `COc1ccc(OP(=O)(O)C(N)CCc2ccccc2)cc1` (stereo unspecified), 2.9 µM; as for `CCCCC(N)P(=O)(O)Oc1ccc(OC)cc1` (stereo unspecified), 210 µM. Still for that read-out and setting: with `CCc1ccc(OP(=O)(O)C(C)N)cc1` (stereo unspecified) the figure was 8.3 µM. In the case of `CCCCC(N)P(=O)(O)Oc1ccc(C)cc1` (stereo unspecified), the IC50 against Aminopeptidase N [1] turned out to be 1 µM. As for `NC(Cc1ccccc1)P(=O)(O)Oc1ccccc1` (stereo unspecified), the values for the Ki at Aminopeptidase N [2] and at Cytosol aminopeptidase were 27.5 µM and 0.42 µM, respectively. For the same molecule, the midpoint of inhibition at Aminopeptidase N [1], the IC50, lay at 8.2 µM. `Cc1ccc(C)c(OP(=O)(O)C(N)CCc2ccccc2)c1` (stereo unspecified) had an IC50 against Aminopeptidase N [1] of 15 µM. Consider `CC(C)C[C@H](NC(=O)[C@@H](O)[C@H](N)Cc1ccccc1)C(=O)O` [UBENIMEX], for which the Activity in the test with HT-1080 [6] and with PANC-1 [7] was less than 10% each time. With `NC(CCc1ccccc1)P(=O)(O)Oc1ccc(C(=O)O)cc1` (stereo unspecified), on Aminopeptidase N [1], 22 µM corresponded to half-maximal inhibition (IC50). On the same count and under the same terms, with `CCCCC(N)P(=O)(O)Oc1cc(C)ccc1C` (stereo unspecified) the figure was 200 µM. Still for that read-out and setting: with `CCCC(N)P(=O)(O)O` (stereo unspecified) the figure was 15 µM. `CC(C)CC(N)P(=O)(O)Oc1ccccc1` (stereo unspecified): the inhibition constant (Ki) at Aminopeptidase N [2] came to 53 µM; on Cytosol aminopeptidase it was 0.23 µM. This molecule registered an IC50 against Aminopeptidase N [1] of 9.3 µM.

The molecule `CCCCCC(N)P(=O)(O)O` (stereo unspecified) yielded an IC50 at Aminopeptidase N [1] of 8.3 µM. Regarding `CCCCC(N)P(=O)(O)Oc1ccccc1` (stereo unspecified), on Aminopeptidase N [1], inhibition was half-maximal at 5.6 µM (IC50). On Aminopeptidase N [1], `CC(C)(C)CC(C)(C)c1ccc(OP(=O)(O)C(N)CCc2ccccc2)cc1` (stereo unspecified) showed an IC50 of 6.3 µM. For `CC(N)P(=O)(O)Oc1ccc(C(C)(C)C)cc1` (stereo unspecified), on Aminopeptidase N [1], the IC50 turned out to be 8.2 µM. The same measure, in the same setting: as for `CC(N)P(=O)(O)O` (stereo unspecified), the figure is 42 µM; as for `NC(CCc1ccccc1)P(=O)(O)Oc1ccccc1` (stereo unspecified), 6.2 µM; as for `NC(c1ccccc1)P(=O)(O)Oc1ccccc1` (stereo unspecified), 21 µM. As for `CCCCC(N)P(=O)(O)Oc1ccc(C)c(C)c1` (stereo unspecified), the IC50 on Aminopeptidase N [1] amounted to 1.4 µM. Same read-out and setting: as for `CC(C)C(N)P(=O)(O)O` (stereo unspecified), the figure is 104 µM.
